Screens: PubChem BioAssay, several laboratories
HSV augment = HSV replication enhancement; HSV replication augmentation in cells, fold increase; maximum fold increase; 220,000 tested, 0.005% active; AID 1956; in the data active = maximum fold increase above about 1.5; tested in PC3 cells
Dynein cargo inh = dynein cargo transport inhibition; 3617.4 mouse cells, GR-EGFP nuclear translocation imaging; test concentration mostly 20 µM; stimulated with dexamethasone, 1 µM; stronger effect = lower value; z-score, hits read low; 220,000 tested, 0.47% active;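 active = plate z-score of nuclear minus cytoplasmic receptor signal below a set negative limit, without overly bright fluorescence or cell loss, cut at about -3.5 in these data, passing the limit was not always enough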;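 note: z-score of nuclear minus cytoplasmic ring GR-EGFP intensity difference per well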
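Buffer or medium – tet-free medium with charcoal-stripped serum · Signal – automated 10x imaging of fixed Hoechst-stained cells · Also added – dexamethasone agonist, 1.0 µM final, for 30 min · Incubation – induction 48 h, compound 1 h, agonist 30 min · Read-out – GR-EGFP nuclear translocation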
MT stabilize HCS = microtubule stabilizers in HeLa cells; HeLa tubulin immunostaining HCS, 24 h; share of cells brighter than vehicle mean+2SD; % tubulin-high responders, % at 10 µM; 200,000 tested, 0.83% active; AID 2205;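 active = plate Z-score above 3 for both tubulin-high and condensed-nucleus cell shares, with cell loss under 80%, at 10 µM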;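 note: anti alpha tubulin signal scored within the nucleus-defined area of each cell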
Lmaj promast = Leishmania major promastigote growth inhibition. inhibition, % at 10 µM. Leishmania major promastigotes, resazurin fluorescence viability. 200,000 tested, 9% active. AID 1063; in the data active = inhibition above about 50%;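 note: promastigotes grown with compound for 44 hours at 28 °C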
bCat nuc transl = modulators of beta-catenin nuclear translocation; HeLa beta-catenin nuclear translocation, immunofluorescence imaging; nuclear translocation activity, % at 5 µM; 190,000 tested, 0.3% active; AID 1665;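 active = nuclear translocation activity above 50% at 5 µM, with a well cell count of 50 or more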;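 note: per-cell ratio of nuclear to cytoplasmic median beta-catenin stain intensity; plate controls were DMSO negative control for no effect and GSK-3 inhibitor IX positive control for full effect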
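test system = HeLa cells, endogenous beta-catenin | dosing = single 5 µM dose plus 0.02–20 µM confirmation series | times = compound treatment 24 h, 37°C, 5% CO2 | technique = beta-catenin immunofluorescence imaging with DAPI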
* = called active by the depositor; i = inactive; · = no result given. Compounds with a hit are over-represented: about 8.9% of the library has one in this group of screens.

SMILES	HSV augment	Dynein cargo inh	MT stabilize HCS	Lmaj promast	bCat nuc transl
CCCS(=O)(=O)N1CCN(Cc2ccc3c(c2)c2ccccc2n3CC)CC1	i	1.33	1.8	70.6*	2.6
CCN1CCN(C(=O)CN(c2ccc(C)cc2)S(C)(=O)=O)CC1	i	0.287	1.9	-3.5	7.0
COc1cc(NC(=O)c2ccccc2)c(OC)cc1NC(=O)CN1CCOCC1	i	0.644	2.9	-2.6	-6.5
CC(C)Oc1cccc(C(=O)NC(=S)Nc2ccc3c4c(cccc24)CC3)c1	i	-0.883	0.9	24.9	2.5
COc1ccc2[nH]c(=O)c(C(c3nnnn3C3CCCC3)N(C)C3CCCCC3)cc2c1 (centres undefined)	i	-0.124	3.7	53.1*	-5.6
CC(=O)c1ccc(N2CCN(C(=O)c3ccc4c(Cl)c5c(nc4c3)CCCC5)CC2)cc1	i	-3.6*	4.9	11.7	-1.7
Cc1ccccc1-c1nn2c(-c3ccccc3)nnc2s1	i	0.991	2.2	-1.4	-5.7
OC(COc1ccc(-c2ccccc2)cc1)CN1CCOCC1 (centres undefined)	i	-0.335	3.4	93.2*	2.1
CCCc1nc2c(C)cc(C)cc2c(N)c1CC	i	0.0169	2.9	98.0*	-2.8
CCn1c(SCC(=O)c2ccc(NC(C)=O)c(OC)c2)nnc1-c1ccc(NS(C)(=O)=O)cc1	i	0.0834	2.9	63.6*	-1.1
CC(=O)c1ccc(NC(=O)COC(=O)c2c3c(nc4ccccc24)/C(=C\c2cccs2)CCC3)cc1	i	-0.137	3.4	97.2*	·
CCOC(=O)c1c(C)n(-c2ccc(C)cc2)c2c(C(C(C)=O)C(=O)O)c(Br)c(O)c(O)c12 (centres undefined)	i	-2.53	1.4	50.0*	-5.3
CCOc1ccc2ncc(S(=O)(=O)c3ccccc3)c(N3CCN(c4ccc(OC)cc4)CC3)c2c1	i	-0.433	2.3	99.5*	·
Cc1sc(NC(=O)Cc2ccc3c(c2)OCO3)nc1-c1ccc2c(c1)CCN2C(=O)c1cccc(F)c1	i	-0.659	1.8	91.2*	0.1
Cc1sc(NC(=O)c2ccc(=O)n(C)n2)nc1-c1ccccc1	i	-0.543	3.4	25.3	0.9
CC(=O)Nc1cccc(NC(C)=O)n1	i	0.309	4.6	-1.6	-2.3
Cc1cccc(C(=O)NCC(=O)OCC(=O)N2CCCCC2)c1	i	0.281	6.2	-11.9	-0.3
Cn1c(=O)c2c(nc(CN3CCN(C(=O)c4ccco4)CC3)n2Cc2ccccc2)n(C)c1=O	i	1.18	3.8	-0.9	-1.4
Cc1ccc2c(c1)C(c1ccc(O)cc1)(c1ccc(O)cc1)C(=O)N2C	i	-0.109	1.5	-10.1	-0.9
Cc1cccc(N=N/C(=C\O)C(=O)c2cccs2)c1	i	-0.672	1.8	76.3*	2.1
Cc1cc(C)c(C(=O)CSc2n[nH]c(-c3ccncc3)n2)c(C)c1	i	3.05	3.2	97.4*	-1.2
CC(C)(C)OC(=O)N1CCCC1C(=O)NCCc1ccccc1 (centres undefined)	i	-0.479	4.4	-2.4	-0.3
CCOc1ccc2ncc(S(=O)(=O)c3ccccc3)c(N3CCC4(CC3)OCCO4)c2c1	i	0.0204	2.5	85.7*	·
O=C(N/N=C/c1cccs1)c1cc(-c2ccncc2)nc2ccccc12	i	-0.257	5.1	13.8	61.2*
COc1ccc(C=C(C(C)=O)C(C)=O)cc1OC	i	-2.14	3.8	40.6	·
SMILES	HSV augment	Dynein cargo inh	MT stabilize HCS	Lmaj promast	bCat nuc transl
CCOC(=O)C1=C(C)N=c2s/c(=C\c3ccc(OC(C)=O)cc3)c(=O)n2C1/C=C/c1ccccc1 (centres undefined)	i	2.61	2.9	100.2*	-1.5
CCSC1(SCC)N=C(N)C2(C#N)C(c3ccccc3)NC3=C(CCC3)C12C#N (centres undefined)	i	0.119	1.6	12.1	0.4
O=C(NC1CCCCC1)N1CCN(CCc2ccccc2)CC1	i	0.76	2.9	60.2*	-2.6
Cc1ccc(S(=O)(=O)Nc2ccc(C(=O)OCC(=O)N(CCC#N)c3ccccc3)cc2)cc1C	i	1.11	4.5	0.4	-1.2
CCN(CC)CCCN(C(C)=O)c1nc(-c2cc(OC)ccc2OC)cs1	i	-0.871	4.4	100.5*	-2.3
Cc1ccc(S(=O)(=O)Nc2ccc(O)c3ncccc23)cc1	i	-0.752	10.3	99.0*	58.5*
Cn1cc(C(=O)c2ccc(Cl)cc2Cl)cc1C(=O)N/N=C(\N)COc1ccc(Cl)cc1	i	-0.666	·	·	-1.1
S=c1[nH]nc2nnc3ccccc3n12	i	0.837	·	·	0.7
COc1ccc(Sc2ccc(/C=C3\C(=O)NN(c4ccccc4)C3=O)o2)cc1	i	0.58	5.1	56.4*	-2.0
Cc1noc(C)c1COC(=O)[C@H](C)NS(=O)(=O)c1ccc(Cl)c(Cl)c1	i	0.463	1.2	72.5*	-7.2
Oc1ccc(CNC2CCCCC2)cc1	i	1.4	5.5	90.2*	1.0
COc1ccc(CNC(=O)COC(=O)c2ccccc2OCC(=O)Nc2ccc(SC(F)F)cc2)cc1	i	0.401	·	·	0.2
CN1CCN(S(=O)(=O)c2ccc(NC(=S)NC(=O)C3CCC3)cc2)CC1	i	-1.42	4.8	-3.3	2.4
COc1ccc(CNC(=O)CN(Cc2ccccc2)S(=O)(=O)c2ccc(Cl)cc2)cc1	i	-0.606	2.1	97.8*	-3.0
Cc1ccc(N2CCN(CC(O)COC3CCCCC3)CC2)cc1 (centres undefined)	i	1.22	3.2	96.9*	0.8
COc1cc(/C=N/NC(=O)CSc2cc(C)c(Br)cc2C)ccc1O	i	0.0699	1.2	1.0	0.0
CCOC(=O)c1[nH]c(C)c(C(=O)Nc2cc(OC)ccc2OC)c1C	·	0.52	26.5*	19.2	55.8*
CCN1CCCC1CNC(=O)C1CCN(Cc2nc(-c3cccc(Br)c3)oc2C)CC1 (centres undefined)	·	0.112	3.9	98.7*	-4.0
N#Cc1c(-c2ccc(Br)cc2)cc(-c2cccnc2)nc1N	i	-0.769	7.6	3.5	2.5
COc1cc(C=C(C(C)=O)C(C)=O)ccc1O	i	0.758	3.4	62.7*	-3.2
CCCCCC(=O)Nc1cccc(-c2nc3ncccc3o2)c1	i	1.25	5.3	66.6*	-2.8
COc1cc(/C=N/OCC(=O)Nc2cc(C)cc(C)c2)ccc1OCc1ccc(Cl)cc1	i	0.0694	2.4	96.2*	3.8
